Experimental data from different studies.
Each line is one published result; the experiments were not run side by side.
Target: Serine/threonine-protein kinase PLK4 (PLK4, Homo sapiens, UniProt O00444)
Residues used in one study (O00444 1-970): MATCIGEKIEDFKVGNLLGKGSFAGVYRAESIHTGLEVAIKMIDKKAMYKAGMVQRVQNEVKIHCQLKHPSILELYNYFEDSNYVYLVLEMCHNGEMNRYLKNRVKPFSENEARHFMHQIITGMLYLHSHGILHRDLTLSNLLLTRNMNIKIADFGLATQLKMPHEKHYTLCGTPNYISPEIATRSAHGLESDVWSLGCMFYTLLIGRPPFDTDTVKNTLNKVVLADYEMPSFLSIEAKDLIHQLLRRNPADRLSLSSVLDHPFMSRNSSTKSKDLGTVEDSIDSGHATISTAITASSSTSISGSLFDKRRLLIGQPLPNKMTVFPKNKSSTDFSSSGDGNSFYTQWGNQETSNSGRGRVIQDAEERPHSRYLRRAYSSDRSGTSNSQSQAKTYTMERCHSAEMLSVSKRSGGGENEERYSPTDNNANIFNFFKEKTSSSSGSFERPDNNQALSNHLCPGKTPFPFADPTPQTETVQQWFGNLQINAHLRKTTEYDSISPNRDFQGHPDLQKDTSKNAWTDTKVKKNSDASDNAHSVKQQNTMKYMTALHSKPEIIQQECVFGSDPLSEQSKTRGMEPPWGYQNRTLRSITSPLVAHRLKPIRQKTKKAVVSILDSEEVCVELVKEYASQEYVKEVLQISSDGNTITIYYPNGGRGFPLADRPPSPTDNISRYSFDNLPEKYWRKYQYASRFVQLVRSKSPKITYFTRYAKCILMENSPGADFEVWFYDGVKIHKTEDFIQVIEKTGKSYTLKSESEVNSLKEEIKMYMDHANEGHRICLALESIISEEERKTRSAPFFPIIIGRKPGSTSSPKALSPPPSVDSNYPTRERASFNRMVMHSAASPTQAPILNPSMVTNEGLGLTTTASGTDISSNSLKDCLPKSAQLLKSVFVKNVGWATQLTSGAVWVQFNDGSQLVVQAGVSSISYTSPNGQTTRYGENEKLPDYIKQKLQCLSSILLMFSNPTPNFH

| SMILES | test | conditions | remaining binding [%] |
| --- | --- | --- | --- |
| C[C@@H]1CN(c2ccc3ncc(-c4ccc5[nH]nc(C6CC6)c5c4)n3n2)C[C@H](C)O1 | binding, competition with immobilised ligand | 50 nM | 88 |
| CN(CCCC(F)(F)F)c1nccc(-c2cnn3ncccc23)n1 | binding | 1 µM | 100 |
| Cc1cc(C)c(-n2ccn3nc(-c4cccnc4)cc23)cc1NC(=O)c1cc(C#N)cc(S(F)(F)(F)(F)F)c1 | cell-free assay, competition with immobilised ligand | 0.1 µM | 64.1 |
| COc1cnc(Nc2cccc(S(N)(=O)=O)c2)nc1N1CCN(c2ccccc2)CC1 | binding, competition with immobilised ligand | 1 µM | 99 |
| CS(=O)(=O)N1CCCC(NC(=O)[C@H](CCC2CCCCC2)NC(=O)c2ccc(CNc3ncnc4c3nnn4-c3ccccc3)cc2)C1 (stereo partly shown) | cell-free assay, competition with immobilised ligand | 0.1 µM | 82 |
| FC(F)(F)Oc1cccc(-c2cnc3ccc(-c4ccncc4)nn23)c1 | cell-free assay, competition with immobilised ligand | 5 µM | 91 |
| CN(c1nccc(-c2cnn3ncccc23)n1)C1CC1 | binding | 1 µM | 100 |
| CC(=O)c1c(NS(C)(=O)=O)c2cc(-c3ccc(Cl)cc3)c(-c3ccc(Cl)cc3Cl)nc2n(C)c1=O | cell-free assay, competition with immobilised ligand | 1 µM | 100 |
| Cc1cnc(Nc2ccc(C(=O)N3CCC(N4CCCC4)CC3)cc2)nc1-c1cc2ccccc2s1 | binding, competition with immobilised ligand | 1 µM | 14 |
| Cc1cnn2ncc(-c3ccnc(N(C)C)n3)c2c1 | binding | 1 µM | 74 |
| COc1ncc2cc3ccccc3nc2c1C#N | cell-free assay, competition with immobilised ligand | 5 µM | 100 |
| C[C@@H]1CCN(c2nccc(-c3cnn4ncccc34)n2)C1 | binding | 1 µM | 100 |
| O=C(Nc1c[nH]nc1C(=O)NC1CCNCC1)c1cc(F)cc(F)c1 | binding, competition with immobilised ligand | 1 µM | 97 |
| CCC(=O)N[C@H]1CC[C@@H](C(=O)N(C)c2ccc(-c3nc4ccccc4o3)cc2)C1 | cell-free assay, competition with immobilised ligand | 1 µM | 78 |
| C[C@@H](c1ccc(-n2cnc3c(N)ncnc32)cc1)N1CCc2nn(C)c(Cc3ccccc3)c2C1=O | binding, competition with immobilised ligand | 0.1 µM | 72 |
| O=C(NCCCN1CCOCC1)c1ccc(Nc2nccc(-c3cc4ccccc4s3)n2)cc1 | binding, competition with immobilised ligand | 1 µM | 58 |
| CN(C(=O)c1ccccc1)c1cc(N(C)c2ccc3c(c2)CCc2ccc(C(=O)NCCN4CCOCC4)cc2C3=O)ccc1F | cell-free assay, competition with immobilised ligand | 1 µM | 93 |
| CNC(=O)[C@@H]1CC[C@@H](n2c(-c3ccc4cnccc4c3)nc3ccc(C(=O)NCc4cccc(C(N)=O)c4)cc32)C1 | binding, competition with immobilised ligand | 1 µM | 100 |
| N#Cc1ccccc1CSc1nnc2c(n1)[nH]c1ccccc12 | binding, competition with immobilised ligand | 10 µM | 100 |
| O=C(c1ccc(Nc2ncc(Cl)c(-c3ccc(Cl)s3)n2)cc1)N1CCC(N2CCCC2)CC1 | binding, competition with immobilised ligand | 1 µM | 9.2 |
| Nc1ncc2c(n1)-c1c([nH]c3ccc(C#CC4CC4)cc13)CCCC2 | binding, competition with immobilised ligand | 1 µM | 87 |
| CN([C@@H]1CCc2c(CC(=O)O)c3cc(S(C)(=O)=O)ccc3n2C1)S(=O)(=O)c1ccc(F)cc1 | cell-free assay, competition with immobilised ligand | 1 µM | 100 |
| COc1ccnn2ncc(-c3ccnc(N(C)C)n3)c12 | binding | 1 µM | 69 |
| CC(C)(O)c1cncc(-c2nc3ccc(F)cc3n2C2CC2)c1 | cell-free assay, competition with immobilised ligand | 1 µM | 79 |
| N[C@H]1CCN(c2nccc(-c3cnn4ncccc34)n2)C1 | binding | 1 µM | 100 |
